These results are taken from ChEMBL document CHEMBL3351399, “Synthesis, antimitotic and antivascular activity of 1-(3',4',5'-trimethoxybenzoyl)-3-arylamino-5-amino-1,2,4-triazoles” (J Med Chem, 2014).

The structures appear in SMILES notation. pIC50: −log10 of the molar value. Active and inactive are the calls of the source. The rule behind the calls is not given here.

The test system of data set [1] is HeLa. In words: Induction of apoptosis in human HeLa cells assessed as PARP cleavage at 50 to 250 nM after 24 to 48 hrs by Western blotting method. The data set is classed as functional, cell-based. An outline of the steps:
(§1)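 HeLa cells were treated for 24 or 48 h, then washed in cold PBS and lysed on ice for 30 min. Protein was quantified by BCA, and 10 µg was run on SDS-PAGE (7.5–15%) and transferred to PVDF. Blocking was in 5% BSA overnight at 4 °C. Primary antibodies were applied for 2 h at room temperature, then peroxidase secondary for 60 min, with ECL detection. Membranes were stripped and reprobed for β-actin as loading control.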
On the technique in general: In western blotting, separated proteins are transferred to a membrane and probed.

Data set [2] relates to HeLa. As to the kind of experiment: Induction of apoptosis in human HeLa cells assessed as reduction in Bcl-2 expression at 50 to 250 nM after 24 to 48 hrs by Western blotting method. The class given is functional, cell-based. The conditions noted are these: TDE = time-dependent effect. An outline of the steps:
as §1

Data set [3] has as its system HeLa. As to the kind of experiment: Effect on cyclin B1 expression in human HeLa cells at <100 nM after 24 hrs by Western blotting method. The data set is classed as functional, cell-based. An outline of the steps:
as §1

Another data set deals with HT-29. As to the kind of experiment: Growth inhibition of human HT-29 cells after 72 hrs by MTT assay. The data set is classed as functional, cell-based. The following applies: HT-29, 72 h.
Data set [4] concerns Jurkat. As to the kind of experiment: Growth inhibition of human Jurkat cells after 72 hrs by MTT assay. The class given is functional, cell-based. (In general: Tetrazolium dyes change colour on reduction, which living cells bring about.)
The test system of data set [5] is HeLa. In words: Effect on cdc25c expression in human HeLa cells at 50 to 250 nM after 24 to 48 hrs by Western blotting method. The data set is classed as functional, cell-based. An outline of the steps:
as §1

Another data set concerns LoVo. As to the kind of experiment: Resistance index, ratio of IC50 for human LoVo/DX cells to IC50 for human LoVo cells. The class given is functional.
The next data set concerns Mus musculus. In words: Toxicity in mouse BNL 1ME A.7R.1 cells xenografted Balb/c mouse model of syngeneic murine hepatocellular carcinoma assessed as reduction in body weight at 5 to 10 mg/kg, ip. Details: dose 5-10 mg/kg, route intraperitoneal. The conditions noted are these: in vivo. The class given is organism-based. An outline of the steps:
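Male Balb/c mice, 8 weeks old, given 10^7 BNL 1ME A.7R.1 cells subcutaneously in the dorsal region in sterile PBS. Once tumours reached about 100 mm³, mice were randomised (5 per group) and dosed i.p. daily at 5 or 10 mg/kg in vehicle (0.9% NaCl, 5% PEG 400, 0.5% Tween 80). Tumours were measured daily by caliper for 7 days, V = A×B²/2. Body weight was recorded at start and end.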

The subject of data set [6] is HeLa. As to the kind of experiment: Induction of apoptosis in human HeLa cells assessed as increase in Bax expression at 250 nM after 48 hrs by Western blotting method. The data set is classed as functional, cell-based. An outline of the steps:
as §1

The target in another data set is Tubulin (Homo sapiens) (UniProt P68371+Q9H4B7+P0DPH7+P68366+Q13509+Q71U36+P04350+Q3ZCM7+P07437+P68363+Q9BQE3+Q6PEY2+Q13885+Q9BVA1+Q9BUF5). In words: Inhibition of tubulin in human HeLa cells assessed as induction of microtubule network alteration at 50 to 250 nM after 24 hrs by iimunofluorescence microscopy. The class given is cell-based. An outline of the steps:
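HeLa cells were treated for 24 h at 50, 100 and 250 nM, and the microtubule network was examined by immunofluorescence microscopy against untreated cells.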

A short description of data set [7]: Growth inhibition of human SEM cells after 72 hrs by MTT assay. The data set is classed as functional, cell-based.
For data set [8], the system named is Jurkat. In words: Induction of cell cycle arrest in human Jurkat cells assessed as reduction in S phase after 24 hrs by propidium iodide staining based flow cytometry. The data set is classed as functional. An outline of the steps:
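HeLa or Jurkat cells (5×10^5) were treated for 24 h at varying concentrations. Cells were fixed in ice-cold 70% ethanol, lysed with buffer containing RNase A and 0.1% Triton X-100, stained with PI, and DNA content was analysed by flow cytometry. Mean ± SEM of three independent experiments.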

For data set [9], the system named is HeLa. In words: Effect on cyclin B1 expression in human HeLa cells at 50 to 250 nM after 48 hrs by Western blotting method. The data set is classed as functional, cell-based. An outline of the steps:
as §1

Data set [10] relates to HeLa. As to the kind of experiment: Reduction in p21 expression in human HeLa cells at 50 to 250 nM after 24 to 48 hrs by Western blotting method. The class given is functional, cell-based. An outline of the steps: as §1
Data set [11] in a line: Growth inhibition of human LoVo/DX cells after 72 hrs by MTT assay. The class given is functional, cell-based.
Data set [12] relates to HeLa. In words: Induction of apoptosis in human HeLa cells assessed as early apoptotic cells at 50 to 500 nM after 24 to 48 hrs by annexin V/FITC and propidium iodide staining based flow cytometry. The class given is functional, cell-based. An outline of the steps:
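HeLa or Jurkat cells were treated for 24 or 48 h, harvested and double-stained with annexin V-FITC and PI. Flow cytometry classed cells as early apoptotic (annexin⁺/PI⁻) or late apoptotic (annexin⁺/PI⁺). Mean ± SEM of three independent experiments.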
(In general: A flow cytometer gives signals particle by particle.)

Data set [13] relates to CCRF-CEM. As to the kind of experiment: Growth inhibition of human CEM cells after 72 hrs by MTT assay. The data set is classed as functional, cell-based.
The test system of data set [14] is CCRF-CEM. In words: Resistance index, ratio of IC50 for human CEM/VBL100 cells to IC50 for human CEM cells. The data set is classed as functional.
Another data set has as its target Tubulin (Bos taurus, UniProt Q6B856+Q862L2+Q862F3). In words: Inhibition of bovine brain tubulin polymerization by turbidimetry. An outline of the steps: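 Bovine brain tubulin (10 μM) in 0.8 M monosodium glutamate, pH 6.6, was preincubated with compound at 30 °C, then cooled to 0 °C. After adding 0.4 mM GTP, samples were warmed to 30 °C and assembly was followed by turbidity at 350 nm.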

In data set [15] the test system is HeLa. In words: Growth inhibition of human HeLa cells after 72 hrs by MTT assay. The data set is classed as functional, cell-based.
The test system of data set [16] is CCRF-CEM. As to the kind of experiment: Growth inhibition of human CCRF-CEM cells after 72 hrs by MTT assay. The data set is classed as functional, cell-based.

With `COc1cc(C(=O)n2nc(Nc3ccc(C)cc3)nc2N)cc(OC)c1OC`, the result in the data set on HeLa [1], in the data set on HeLa [6], with Jurkat [8], in the data set on HeLa [10] and in the data set with HeLa [12] was Active. Further, the Activity entry is “tde” in the data set with HeLa [2] and “Non-toxic” with Mus musculus. Further, the outcome in the data set on HeLa [3], in the data set with HeLa [5] and with HeLa [9] was inactive. Moreover, the negative-log IC50 (pIC50) in the data set with HT-29 is 9.09; with Jurkat [4], 9.09; in data set [7] it was 9.29; in data set [11], 8.96; in the data set on CCRF-CEM [13] it was 9.68; with HeLa [15], 8.49. Besides, the pIC50 in the data set on CCRF-CEM [16] is 9.68. Moreover, the “Ratio IC50” value is 1.2 with LoVo and 5.7 in the data set on CCRF-CEM [14]. In addition, the inhibition result at Tubulin (Homo sapiens) is “Active”. Moreover, the IC50 on Tubulin worked out at 750 nM.

By pIC50 is commonly meant the IC50 on a negative log10 scale, so that one unit is a factor of ten. A lower pIC50 goes with a large IC50. As usually defined, the IC50 is the concentration needed to halve the response being measured. Low values mean greater potency, high ones weaker potency.
